Bioassay records from PubChem BioAssay.
Rows were chosen to be rich in hits. Some 2.1% of all compounds tested hit in one or more screens of this group.
CXCR6 block: CXCR6 receptor inhibitors, primary screen, cell-based, beta-arrestin, luminescence, CHO-K1 PathHunter, 1536-well | inhibition, % at 20 µM | actives 0.36% (n = 360,000); in the data active = inhibition above about 34%, passing the limit was not always enough;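 also: antagonist mode with CXCL16 agonist at 10 nM final; 0% = 10 nM CXCL16 with DMSO and 100% = unstimulated wells without agonist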
Target sequence (O00574 whole entry, looked up): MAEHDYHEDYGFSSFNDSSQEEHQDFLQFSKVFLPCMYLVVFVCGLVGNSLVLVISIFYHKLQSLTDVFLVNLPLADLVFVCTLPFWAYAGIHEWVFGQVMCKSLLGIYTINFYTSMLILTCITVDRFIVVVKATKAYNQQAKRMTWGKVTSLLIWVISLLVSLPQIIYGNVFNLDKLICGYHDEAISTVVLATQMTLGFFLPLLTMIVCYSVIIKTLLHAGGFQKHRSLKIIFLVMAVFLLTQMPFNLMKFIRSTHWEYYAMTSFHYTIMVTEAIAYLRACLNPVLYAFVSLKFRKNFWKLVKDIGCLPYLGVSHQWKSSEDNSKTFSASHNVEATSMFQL
APJ antag: antagonists of human apelin receptor APJ, primary screen, CHO-K1 cells, beta-arrestin complementation, luminescence; inhibition, % at 20 µM; actives 0.32% (n = 330,000);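 active = inhibition above about 40% at 20 µM, limit read from the data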;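 also: cells challenged with 10 nM apelin-13 agonist together with compound; plate controls were apelin-13 plus DMSO wells for no effect and DMSO wells lacking apelin-13 for full effect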
CCR6 antagonist: CCR6 receptor antagonists, primary screen, cell-based, CHO-K1, luminescence, beta-arrestin, uHTS. C-C chemokine receptor type 6 (Homo sapiens), P51684. CHO-K1 CCR6 PathHunter beta-arrestin, CCL20-stimulated. inhibition, % at 20 µM. actives 0.49% (n = 340,000). AID 493098, 2011;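 active = compounds whose inhibition of the agonist-driven luminescence signal at 20 µM reaches about 50%, limit read from the data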;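 also: cells stimulated with CCL20 at 14 nM final; plate controls were DMSO with CCL20 for no effect and DMSO without agonist for full effect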
EBI2 antag: EBI2 receptor antagonists, beta-arrestin recruitment, primary screen, cell-based, luminescence, 7a,25-OHC stimulation, uHTS; actives 0.81% (n = 360,000); inhibition, % at 5 µM; 7a,25-OHC stimulated; G-protein coupled receptor 183 (Homo sapiens), P32249; in the data active = inhibition above about 38%;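 also: enzyme fragment complementation signal reports receptor beta-arrestin coupling in cells; 0% = agonist plus DMSO wells and 100% = wells without agonist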
APJ agonist: agonists of human apelin receptor APJ, primary screen, CHO-K1 cells, PathHunter beta-arrestin, luminescence | actives 0.11% (n = 330,000) | 0% DMSO wells, 100% apelin | AID 2520, 2010 | activation, % at 20 µM;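 active = activation more than six SD over the plate average, tested at 20 µM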;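 also: 0% = DMSO alone and 100% = apelin-13 at 10 nM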
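Test system – PathHunter CHO-K1 APJ (AGTRL-1) beta-arrestin reporter cells · Input – 1000 cells/well · Compound – single test compound dose, 20 µM final, 1% DMSO · Times – compound stimulation 90 min at 25 °C, detection 60 min · Technique – beta-gal luminescence · Read-out basis – APJ–arrestin association signal · Control set – negative DMSO alone, positive Apelin-13 at 10 nM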
HTR2A ag: mouse Htr2a agonists via beta-arrestin recruitment, primary screen, cell-based, luminescence. 5-hydroxytryptamine receptor 2A (Mus musculus), P35363. CHO-K1 mHTR2A beta-arrestin complementation; percent of 30 µM serotonin response. activation, % at 7.6 µM. actives 0.66% (n = 360,000). AID 624169, 2012;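 active = activation above a run cutoff, the mean activation of all tested compounds plus 3 SD, cut at about 14% in these data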;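 also: 0% = plate median of compound wells and 100% = 30 µM serotonin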
EBI2 conf: EBI2 antagonist hit retest, beta-arrestin, confirmation, cell-based, single concentration, luminescence, 7a,25-OHC stimulation; actives 29% (n = 2,400); inhibition, % at 5 µM; 7a,25-OHC antagonism; shares compounds with EBI2 antag;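 active = inhibition of at least 50%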
EBI2 agonist: EBI2 agonist activity of antagonist hits, confirmation, counter-screen for EBI2 antagonist project, cell-based, single concentration, agonist mode, luminescence. shares compounds with EBI2 antag. activation, % at 5 µM. 2,400 tested, under 10 active. EBI2-expressing cells, 60 min; 0% vehicle, 100% 7α,25-dihydroxycholesterol control;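 active = activation of at least 50%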
bGal cs: E. coli beta-galactosidase enzyme inhibition, confirmation, counter-screen for EBI2 antagonist project, biochemical, luminescence, single concentration | shares compounds with EBI2 antag | purified beta-galactosidase, luminescent Galacton Star, 15 min | inhibition, % at 5 µM | actives 1% (n = 2,400);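 active = replicate-average signal at least 3 plate SD below neutral wells, shown as high inhibition, flagging enzyme-inhibiting false positives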;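 also: 0% = DMSO wells with enzyme and 100% = wells lacking enzyme; higher means stronger loss of beta-gal luminescence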
* marks the source's active call; other numbers are inactive results; nt = no result shown.

SMILES	CXCR6 block	APJ antag	CCR6 antagonist	EBI2 antag	APJ agonist	HTR2A ag	EBI2 conf	EBI2 agonist	bGal cs
CC(=O)c1ccc(S(=O)(=O)N2CCN(CCOc3ccc(Br)cc3)CC2)cc1	-7	5	10	90*	-1	-8	58*	2	5
COc1cc2nc(CN3CCN(S(=O)(=O)c4ccccc4)CC3)[nH]c(=O)c2cc1OC	-17	11	3	47*	-1	3	23	-1	-9
O=C(Nc1ccc2c(c1)OCO2)N1CCN(C/C=C/c2ccccc2)CC1	4	24	-14	45*	-2	-3	25	-1	-8
CCOC(=O)N1CCN(C(=O)NC2CCCCC2)CC1	0	4	-11	-5	0	5	nt	nt	nt
CCn1c(O)c(/C=C2\C=Nc3ccccc32)sc1=Nc1ccccc1	6	-1	2	53*	2	-2	38	0	2
CCCCC(=O)NC(c1cccc([N+](=O)[O-])c1)c1c(OC(C)=O)ccc2ccccc12 (centres undefined)	21	4	24	39*	-7	8	10	0	12
COc1ccc(NC(=O)CCN2CCN(S(=O)(=O)c3ccc(F)cc3)CC2)cc1	-5	8	-7	18	-1	-2	nt	nt	nt
CS(=O)(=O)N(CC(=O)NCCSc1ccc(Cl)cc1)c1ccc2c(c1)OCO2	-8	7	39	87*	0	-7	63*	0	3
Cc1ccc(N(C(=O)c2snc(C(N)=O)c2N)C(C(=O)NC2CCCC2)c2ccco2)cc1 (centres undefined)	13	-8	9	56*	-1	10	28	0	7
CC1(C)CC2CC(C)(CN2S(=O)(=O)c2ccc(C(=O)Nc3ccc(Cl)c(S(=O)(=O)N4CCOCC4)c3)cc2)C1 (centres undefined)	-2	1	2	10	4	5	nt	nt	nt
COC(=O)c1cccc(Nc2nc(-c3cccnc3)nc3ccccc23)c1	-6	5	4	-7	3	-3	nt	nt	nt
CCCn1c(C)cc(/C=C(\C#N)C(=O)OCC(=O)NC(=O)NC(C)(C)C)c1C	6	4	22	5	3	8	nt	nt	nt
COc1ccccc1N1CCN(C(=O)CCc2ccc(S(=O)(=O)NC(C)C)cc2)CC1	-8	3	0	-3	0	0	nt	nt	nt
Cc1ccc2cc3cc(C(=O)N4CCN(C(=O)c5ccco5)CC4)sc3nc2c1	2	7	-12	63*	-2	-6	30	-1	-7
c1ccc(-c2nnc3sc(-c4ccncc4)nn23)cc1	-5	10	-7	6	-5	1	nt	nt	nt
Cc1cccc2nc(-c3ccco3)c(Nc3ccccc3)n12	4	16	18	0	-4	0	nt	nt	nt
O=C(c1cc(-c2cccc(O)c2)on1)N1CCN(C(c2ccccc2)c2ccccc2)CC1	-1	0	8	90*	-1	1	73*	0	4
O=C(CSc1cccc[n+]1[O-])Nc1cc(Cl)ccc1[N+](=O)[O-]	-20	-17	-5	-7	2	-1	nt	nt	nt
